Reference: ChEMBL document CHEMBL4814013, “Scaffold repurposing of fendiline: Identification of potent KRAS plasma membrane localization inhibitors” (Eur J Med Chem, 2021)

Columns and labels:
Format in all cases: functional, cell-based
HEC-1B cell line = assay: Antiproliferative activity against human HEC-1B cells expressing mutant KRAS assessed as reduction in cell growth incubated for 72 hrs by CyQuant proliferation assay
Summary of the method: (§1)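 Cells seeded in 96-well plates; after 24 h fresh growth medium with 0.1% DMSO vehicle or drug added (highest dose 30 µM for cancer lines), grown 72 h at 37 °C, 5% CO2. Live cell number measured by CyQUANT fluorescence. IC50 from three independent experiments. MEFs were isogenic lines carrying oncogenic BRAF or KRAS.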

HEC-1-A = assay: Antiproliferative activity against human HEC-1-A cells expressing mutant KRAS assessed as reduction in cell growth incubated for 72 hrs by CyQuant proliferation assay; summary of the method: as §1
NCI-H1299 = assay: Antiproliferative activity against human NCI-H1299 cells expressing wild type KRAS assessed as reduction in cell growth incubated for 72 hrs by CyQuant proliferation assay; settings: NCI-H1299, 72 h; summary of the method: as §1

IC50 (NCI-H1299): 8000 nM
Structure (SMILES): COc1ccc([C@@H](C)N(CC=C(c2ccccc2)c2ccccc2)CCN2CCCC2)cc1
IC50 (HEC-1B cell line): 3000 nM
IC50 (HEC-1-A): 2300 nM
